# Laboratory results published in ChEMBL document CHEMBL3603756, “Synthesis and apoptotic activity of new pyrazole derivatives in cancer cell lines” (2015).
# Calls of active or inactive are those of the source. No cut-off for these calls is given here.
# How the values were obtained:
# [1] = system: HCT-8; assay: Induction of apoptosis in human HCT8 cells assessed necrosis level at 50 ug/ml incubated for 24 hrs by annexin V-FITC and propidium iodide staining based flow cytometry (reference value: 1.12%); assay type: functional
# [2] = Cytotoxicity against human HCT8 cells assessed as cell viability at 25 ug/ml incubated for 24 hrs by MTS assay; assay type: functional; details: HCT-8, 24 h, read-out: Activity
# How it was run: (§1)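 Cells were held at 37 °C, 5% CO2 in humid air. HEp-2 (5 x 10³/well) and HCT-8 (7 x 10³/well) grew in DMEM + 10% heat-inactivated FBS and got compound (binary dilutions) 24 h after seeding. THP-1 (5 x 10³ cells, RPMI-1640 + 10% FBS) were added directly to the dilutions. Exposure lasted 24 h. MTS (CellTiter 96 AQueous One) read-out was absorbance at 490 nm.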
# [3] = system: HEp-2; assay: Reduction in survivin protein levels in human Hep2 cells at 50 ug/ml incubated for 24 hrs by protein array method; assay type: functional, cell-based
# [4] = system: THP-1; assay: Cytotoxicity against human THP1 cells assessed as cell viability at 50 ug/ml incubated for 24 hrs by MTS assay; assay type: functional; details: THP-1, 24 h, read-out: Activity; how it was run: as §1
# [5] = system: HEp-2; assay: Induction of cell cycle arrest in human Hep2 cells assessed accumulation at G0/G1 phase at 50 ug/ml incubated for 24 hrs by propidium iodide staining based flow cytometry (reference value: 74.51%); assay type: functional
# [6] = system: HCT-8; assay: Induction of apoptosis in human HCT8 cells assessed viable cells level at 50 ug/ml incubated for 24 hrs by annexin V-FITC and propidium iodide staining based flow cytometry (reference value: 93.3%); assay type: functional
# [7] = system: HEp-2; assay: Reduction in livin protein levels in human Hep2 cells at 50 ug/ml incubated for 24 hrs by protein array method; assay type: functional, cell-based
# [8] = system: HEp-2; assay: Induction of cell cycle arrest in human Hep2 cells assessed accumulation at G2/M phase incubated for 24 hrs by propidium iodide staining based flow cytometry; assay type: functional
# [9] = system: HEp-2; assay: Increase in FADD protein expression in human Hep2 cells at 50 ug/ml incubated for 24 hrs by protein array method; assay type: functional, cell-based
# [10] = system: HEp-2; assay: Induction of cell cycle arrest in human Hep2 cells assessed accumulation at G2/M phase at 10 ug/ml incubated for 24 hrs by propidium iodide staining based flow cytometry (reference value: 7.82%); assay type: functional
# [11] = system: HEp-2; assay: Increase in caspase-8 levels in human Hep2 cells at 50 ug/ml incubated for 24 hrs by protein array method; assay type: functional, cell-based
# [12] = system: HEp-2; assay: Increase in Fas/TNFRSF6 protein expression in human Hep2 cells at 50 ug/ml incubated for 24 hrs by protein array method; assay type: functional, cell-based
# [13] = Reduction in PRKAA1 gene expression in human Hep2 cells at 10 ug/ml incubated for 24 hrs by real-time PCR method; assay type: functional, cell-based; details: HEp-2
# How it was run: (§2)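 HEp-2 cells were treated 24 h at 10 or 50 µg/mL. Total RNA was extracted with Trizol, and 2 µg was reverse-transcribed. 50 ng cDNA went into TaqMan real-time PCR with beta-actin as endogenous control. Relative expression was calculated by the ∆∆CT method. Each experiment was run three times.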
# [14] = system: HEp-2; assay: Induction of cell cycle arrest in human Hep2 cells assessed accumulation at G2/M phase at 50 ug/ml incubated for 24 hrs by propidium iodide staining based flow cytometry (reference value: 7.82%); assay type: functional
# [15] = system: HEp-2; assay: Induction of cell cycle arrest in human Hep2 cells assessed accumulation at G0/G1 phase at 10 ug/ml incubated for 24 hrs by propidium iodide staining based flow cytometry (reference value: 74.51%); assay type: functional
# [16] = system: HCT-8; assay: Induction of apoptosis in human HCT8 cells assessed late apoptosis level at 50 ug/ml incubated for 24 hrs by annexin V-FITC and propidium iodide staining based flow cytometry (reference value: 4.8%); assay type: functional
# [17] = system: HEp-2; assay: Reduction in c-IAP1 levels in human Hep2 cells at 50 ug/ml incubated for 24 hrs by protein array method; assay type: functional, cell-based
# [18] = system: HEp-2; assay: Reduction in pro-caspase-3 levels in human Hep2 cells at 50 ug/ml incubated for 24 hrs by protein array method; assay type: functional, cell-based
# [19] = system: HEp-2; assay: Induction of cell cycle arrest in human Hep2 cells assessed accumulation at S phase at 10 ug/ml incubated for 24 hrs by propidium iodide staining based flow cytometry (reference value: 21.06%); assay type: functional
# [20] = system: HEp-2; assay: Reduction in XIAP levels in human Hep2 cells at 50 ug/ml incubated for 24 hrs by protein array method; assay type: functional, cell-based
# [21] = Cytotoxicity against human Hep2 cells assessed as cell viability at 50 ug/ml incubated for 24 hrs by MTS assay; assay type: functional; details: HEp-2, 24 h, read-out: Activity; how it was run: as §1
# [22] = system: HCT-8; assay: Induction of apoptosis in human HCT8 cells assessed early apoptosis level at 50 ug/ml incubated for 24 hrs by annexin V-FITC and propidium iodide staining based flow cytometry (reference value: 0.75%); assay type: functional
# [23] = system: HEp-2; assay: Reduction in HSP27 protein levels in human Hep2 cells at 50 ug/ml incubated for 24 hrs by protein array method; assay type: functional, cell-based
# [24] = Reduction in PRKAA2 gene expression in human Hep2 cells at 50 ug/ml incubated for 24 hrs by real-time PCR method; assay type: functional, cell-based; details: HEp-2; how it was run: as §2
# [25] = Cytotoxicity against human HCT8 cells assessed as cell viability at 50 ug/ml incubated for 24 hrs by MTS assay; assay type: functional; details: HCT-8, 24 h, read-out: Activity; how it was run: as §1
# [26] = Cytotoxicity against human Hep2 cells assessed as cell viability at 25 ug/ml incubated for 24 hrs by MTS assay; assay type: functional; details: HEp-2, 24 h, read-out: Activity; how it was run: as §1
# [27] = system: HEp-2; assay: Induction of apoptosis in human Hep2 cells assessed as increase in p53 S15/S46/S392 phosphorylation level at 50 ug/ml incubated for 24 hrs by protein array method; assay type: functional, cell-based
# [28] = Cytotoxicity against human HCT8 cells assessed as cell viability at 12.5 ug/ml incubated for 24 hrs by MTS assay; assay type: functional; details: HCT-8, 24 h, read-out: Activity; how it was run: as §1
# [29] = system: HEp-2; assay: Reduction in c-IAP2 levels in human Hep2 cells at 50 ug/ml incubated for 24 hrs by protein array method; assay type: functional, cell-based
# [30] = system: HEp-2; assay: Induction of cell cycle arrest in human Hep2 cells assessed accumulation at S phase at 50 ug/ml incubated for 24 hrs by propidium iodide staining based flow cytometry (reference value: 21.06%); assay type: functional
# [31] = system: THP-1; assay: Cytotoxicity against human THP1 cells assessed as cell viability at 25 ug/ml incubated for 24 hrs by MTS assay; assay type: functional; details: THP-1, 24 h, read-out: Activity; how it was run: as §1
# [32] = system: HEp-2; assay: Increase in TRAIL-R2 protein expression in human Hep2 cells at 50 ug/ml incubated for 24 hrs by protein array method; assay type: functional, cell-based
# [33] = Cytotoxicity against human Hep2 cells assessed as cell viability at 12.5 ug/ml incubated for 24 hrs by MTS assay; assay type: functional; details: HEp-2, 24 h, read-out: Activity; how it was run: as §1
# [34] = Reduction in PRKAA2 gene expression in human Hep2 cells at 10 ug/ml incubated for 24 hrs by real-time PCR method; assay type: functional, cell-based; details: HEp-2; how it was run: as §2
# [35] = Reduction in PRKAA1 gene expression in human Hep2 cells at 50 ug/ml incubated for 24 hrs by real-time PCR method; assay type: functional, cell-based; details: HEp-2; how it was run: as §2
# [36] = system: HEp-2; assay: Increase in cleaved-caspase-3 levels in human Hep2 cells at 50 ug/ml incubated for 24 hrs by protein array method; assay type: functional, cell-based
# [37] = system: THP-1; assay: Cytotoxicity against human THP1 cells assessed as cell viability at 12.5 ug/ml incubated for 24 hrs by MTS assay; assay type: functional; details: THP-1, 24 h, read-out: Activity; how it was run: as §1
# [38] = system: HEp-2; assay: Increase in TRAIL-R1 protein expression in human Hep2 cells at 50 ug/ml incubated for 24 hrs by protein array method; assay type: functional, cell-based
# [39] = system: HEp-2; assay: Reduction in HSP70 protein levels in human Hep2 cells at 50 ug/ml incubated for 24 hrs by protein array method; assay type: functional, cell-based
smiles,measurement,setting,value
Cn1cc(C(=O)/N=C2\SCC(C)(O)N2c2ccc(I)cc2)cn1 (centres undefined),Activity,[1],1.44%
same,viability at 25 µg/mL,[2],100%
same,Activity,[3],Active
same,viability at 50 µg/mL,[4],38.4%
same,Activity,[5],43.62%
same,Activity,[6],90.2%
same,Activity,[7],Active
same,Activity,[8],Dose-dependent effect
same,Activity,[9],Active
same,Activity,[10],14.92%
same,Activity,[11],Active
same,Activity,[12],Active
same,Activity,[13],Active
same,Activity,[14],33.4%
same,Activity,[15],74.73%
same,Activity,[16],3.37%
same,Activity,[17],Active
same,Activity,[18],Active
same,Activity,[19],17.85%
same,Activity,[20],Active
same,viability at 50 µg/mL,[21],89%
same,Activity,[22],4.96%
same,Activity,[23],Active
same,Activity,[24],Active
same,viability at 50 µg/mL,[25],90.2%
same,viability at 25 µg/mL,[26],100%
same,Activity,[27],Active
same,viability at 12.5 µg/mL,[28],100%
same,Activity,[29],Active
same,Activity,[30],27.01%
same,viability at 25 µg/mL,[31],84.1%
same,Activity,[32],Active
same,viability at 12.5 µg/mL,[33],100%
same,Activity,[34],Active
same,Activity,[35],Active
same,Activity,[36],Active
same,viability at 12.5 µg/mL,[37],97%
same,Activity,[38],Active
same,Activity,[39],Active
